The EternaBench riboswitch data

Tested on: MS2 coat protein
Test: apparent Kd, MS2 coat protein; higher = weaker binding; RNA-MaP array; FMN 200 µM where present
Outline: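 Stalled E. coli RNA polymerase produced the designs on Illumina sequencing-chip clusters. SNAP-549-labelled MS2 coat protein was added from 0.7 or 1.5 nM, doubling to 3 µM, without and then with constant ligand, in 100 mM Tris-HCl pH 7.5, 80 mM KCl, 4 mM MgCl2, BSA, DTT, yeast tRNA and Tween-20. The apparent Kd is the median of filtered per-cluster fits of green signal normalised to red-channel RNA signal and control-cluster median Fmax.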

[1] = designed as: OFF switch for flavin mononucleotide, no ligand
[2] = ligand present: flavin mononucleotide, designed as: OFF switch for flavin mononucleotide
[3] = designed as: ON switch for flavin mononucleotide, no ligand
[4] = ligand present: flavin mononucleotide, designed as: ON switch for flavin mononucleotide

Row | Sequence | apparent Kd [1] | apparent Kd [2] | apparent Kd [3] | apparent Kd [4]
1 | UUUCCCUGGCAAGGAUAUCCUGUGCGGUUCCGGCUCGUGUCUGUUACAUGAGGAUCACCCAUGUGGGAGAAGGUGCCUGUGGCU | 0.0532 µM | 0.232 µM | – | –
2 | AAGUCGACGGUGAGGAUAUCGGUUGAACGACAGAUCGAGAAGGCACAUGAGGAUCACCCAUGUGGGUAACGUCG | 0.0193 µM | 0.0318 µM | – | –
3 | GUGUACAGAGGAUAUACAUAAGCUAGGAAACUAGCAUCUUCACAUGAGGAUCACCCAUGUAGAAGGCUGUACAC | 0.0198 µM | 0.0785 µM | – | –
4 | GUCAGCUCGUGAGGAUAUACAAGACUGCUUCGGCAGUGUAUUAAGAUCACAUGAGGAUCACCCAUGUAGAAGGCACGAGCUGAU | 0.00812 µM | 0.0796 µM | – | –
5 | GGGAUUAAGGCAGGAUAUCCGGGUUGGCCUCGACAUGAGGAUCACCCAUGUGGAGAAGGGCCGAUUGCCCGUAGGGUGAUCAAG | 0.274 µM | 0.108 µM | – | –
6 | CUGUUGUGGUGCUGCUUGGCUUGGAGAGAAGGGUGAUUCACAUGAGGAUCACCCAUGUAGGACUUACAGGAUAUUUCCGGGUCU | – | – | 0.0178 µM | 0.0188 µM
7 | UCUGAUAUUCCCGUGCCUCCAACACAGGAUAUCCGUCACAACAUGAGGAUCACCCAUGUCCGGGAGGAGAAGGGUGUGGAGAGU | – | – | 0.0913 µM | 0.0215 µM
8 | UUUGUCUGUGUGAGGAUAUACUUUGUUUGGUCGUUGUAGAAGGCACAUGAGGAUCACCCAUGUAUUUUGUUGUG | 0.0287 µM | 0.0317 µM | – | –
9 | AGCUGUGGCCGAGGAUAUCUGAACUUUCAAACCGAAAUAUAAUCGGACAUGAGGAUCACCCAUGUAGAGAAGGCGGUCUCAGCA | 0.016 µM | 0.0136 µM | – | –
10 | UCAUACGGUGAGGAUAUCUCCACUAAAGUGUGUAGAGAAGGCGCUACAUGAGGAUCACCCAUGUUUAUGGGCAG | 0.376 µM | 0.117 µM | – | –
11 | CAGGCGGAGUCAGGAUAUGCACGGUGGACCUAUGACAUGAGGAUCACCCAUGUUACUACGCCUCAGCAGAAGGGACAACCUCCU | – | – | 0.0888 µM | 0.00787 µM
12 | CAAUUUAUAGCAGGAUAUAUAAUACAAUGAUUAAUAGAAGGGUUUAAUACAUGAGGAUCACCCAUGUCAUGUGUCAUAAUAACC | 0.0334 µM | 0.0288 µM | – | –
13 | UAUGAAUGAGGAUAUGCAUAGUAGACUCCUCAUUUCUUCGGACAUGAGGAUCACCCAUGUAGAAGGCGUUGCGU | 0.0331 µM | 0.058 µM | – | –
14 | ACGGCUGUCAGAGGAUAUGGUUACAUGAGGAUCACCCAUGUCAAGGGUCUAAUUAAGUAUAACUACUAGAAGGCUGAUGGCCGA | 0.282 µM | 0.129 µM | – | –
15 | GUUAGUUAAGGAUAUACUGGGAGCUGCGGCGUCUCGCCGCAACAUGAGGAUCACCCAUGUAGAAGGUGACCGUU | 0.64 µM | 0.285 µM | – | –
16 | AAUCGGGAGCAGAAGGCAUGUCAUAAGACAUGAGGAUCACCCAUGUAGUUAAGAUGAAAAUCGCAUGAGGAUAUGCUCCCGUAA | – | – | 0.115 µM | 0.0185 µM
17 | CAGUUCUGAGGAUAUCCAUCCUCCUACAUGAGGAUCACCCAUGUUUCCCUCUGGGUUUUCGGAGAAGGCAGUUAUU | 0.321 µM | 0.556 µM | – | –
18 | ACUGUUAGAGUCUUCCUUAUCACAUGAGGAUCACCCAUGUGGAGAAGGGACUGUAUCGUUAUCAGUUAGGAUAUCCAUGUGUGC | 0.00462 µM | 0.00472 µM | – | –
19 | CCCACGAAAGUCGAACGAUGAUGGAGAAGGAGUAUAACAUGACAUGAGGAUCACCCAUGUGCCAACUAGGAUAUCCAUCAUGGG | 0.00972 µM | 0.00855 µM | – | –
20 | UUUUGACAUGAGGAUCACCCAUGUGAGGAUAUGAUGCGAUCGUCGAAAGACGAUAGCAUCAGAAGGCACAUAUG | 0.112 µM | 0.336 µM | – | –
21 | AAAAUGUAAGGAUAUGCUGCUCGUCACUUGCGUGAUGAGUAGCAGAAGGUACAUGAGGAUCACCCAUGUAAAGA | 0.0327 µM | 0.0458 µM | – | –
22 | AAGUAGACGGUGAGGAUAUAGGUCGAACGACCGAUCUAGAAGGCACAUGAGGAUCACCCAUGUGGGUAACGUCG | 0.018 µM | 0.0196 µM | – | –
23 | GUGGUCAGACAUGAGGAUCACCCAUGUGGAAUAAAUAACGUCAAGGAUAUACAAUAUAGGAUAUAGUAGAAGGUGAGAUUGGUG | – | – | 0.114 µM | 0.113 µM
24 | GAUACACAUGAGGAUCACCCAUGUUAGGAUAUUAGCGGGAAAGCUGUCAAAACGCCGAUGAGAAGGAACAGGAG | 0.0406 µM | 0.0314 µM | – | –
25 | UUGUUGUAUGUAGGAUAUGCAUAUUAUUAUUAUGCAGAAGGACAUGAGGAUCACCCAUGUAUGUUAUUAUUAUAUGUUAUAUGU | 0.0336 µM | 0.0426 µM | – | –
26 | UCAUCAGCGGGCGGGUCGGUUGGACAUGAGGAUCACCCAUGUAGAAGGACCGGUGGACUCCGGCGGUAGGAUAUACAUUUGGUG | 0.0161 µM | 0.0263 µM | – | –
27 | UAUUGAUAAUAUUUUAACAUGAGGAUCACCCAUGUCGCUAGACAGGAUAUAUUUUAUUUGUUUAAGUAGAAGGGUCGCAGAUUU | – | – | 0.15 µM | 0.13 µM
28 | AAAUAUAAGCGAGGAUAUAUACAUGAGGAUCACCCAUGUCCCAUGUCAUGAGCAUCAGCCAUGUAGUAGAAGGCGCACAUGAGG | 0.1 µM | 0.0535 µM | – | –

Row | Sequence | apparent Kd [1] | apparent Kd [2] | apparent Kd [3] | apparent Kd [4]
29 | CCAAGCUGUGUGAGGAUAUGCUGGUCGAAAGAUCAGCAGAAGGCACAUGAGGAUCACCCAUGUGAAAAGCUUGG | 0.0183 µM | 0.0509 µM | – | –
30 | CUAAGUGCCGGAGGAUAUACAUGAGGAUCACCCAUGUCAGUCUGUUUACAUGUAGAAGGCCGGCGAACAAAGGACUUGCCAAGA | 0.0481 µM | 0.298 µM | – | –
31 | AAGUACCGGUGAGGAUAUUUUUAAUAGAACUUUAUGAUAUACAUGAGGAUCACCCAUGUUACUUUAAAGAAGGCAUCGGAUUAA | 0.018 µM | 0.0149 µM | – | –
32 | AACUAGCUAGGAUAUACAUGAGGAUCACCCAUGUAAAAAAAAAAAAAAAGAUUUAUAUGUAGAAGGAGCUAGUA | 0.0401 µM | 0.0658 µM | – | –
33 | CUUGUUUAUGUGAGGAUAUACUGUUAGUAAUGUUUGUAGAAGGUACAUGAGGAUCACCCAUGUUUAUUUUUUUU | 0.0205 µM | 0.0197 µM | – | –
34 | CAACUGGCACAGAAGGGUGACAUGAGGAUCACCCAUGUAGCGUGGCACUCAGGAGGAGCCACGCCACAGGAUAUGUGCGGGCAC | – | – | 0.0423 µM | 0.0784 µM
35 | GUAUGUAAGGAGAAGGGCUACUGGUUGAAACCUGCGGCCUCUGGAACAUGAGGAUCACCCAUGUAGCAGGAUAUCCUUGCGUGA | 0.222 µM | 0.0229 µM | – | –
36 | GAAUUCGCAUGAGGAUAUGCACUCAUUUCAUGUGCAGAAGGUAUAACAUUAGACAUGAGGAUCACCCAUGUAUUAGUCAUUAAC | – | – | 0.0101 µM | 0.00937 µM
37 | UUUAUACAUGAGGAUCACCCAUGUCAACAAAGUCGAGGAUAUGGGCAUAUUAUCUUAUUUCCAGAAGGCGAAUUCU | – | – | 0.233 µM | 0.0733 µM
38 | CCCACAUGAGGAUAUCCAUCUGGAUCAGACUAGAUCCUGAUGGAGAAGGUACAUGAGGAUCACCCAUGUGUGGG | 0.301 µM | 0.222 µM | – | –
39 | CCUCUACAUGAGGAUCACCCAUGUGAGGAUAUCAAAGCCAGAGCGGCGCUCUGGCCCAUGAGAAGGUGCAUGGA | 0.0259 µM | 0.133 µM | – | –
40 | GUGUGAUUAAGAGGAUAUAUACAACAUGAGGAUCACCCAUGUACCCGUGUAGUAGAAGGUUUGUUUUUAUAUAAUAAUAUAAUU | – | – | 0.0293 µM | 0.0279 µM
41 | GUUAGUUAAGGAUAUACAGGGAGCCGCGGCGUCUCGCCGCAACAUGAGGAUCACCCAUGUAGAAGGUGGCCAUU | 0.15 µM | 0.119 µM | – | –
42 | UCAGAUGUACAUGAGGAUCACCCAUGUCAUAUGCCCGUGACACAGGAUAUCCAGGAUAGGCCAAAGGAGAAGGGUGAUCCGCGG | – | – | 0.103 µM | 0.158 µM
43 | UUUACAUGAGGAUCACCCAUGUUAAAAUAAUUAAUUAUAAGUGAGGAUAUAUAAUUUAUAAAAUUGUAGAAGGCACUGGGUAUU | – | – | 0.0174 µM | 0.0211 µM
44 | AAUAAACGCACAGGAUAUAGCAUCGACGUUGAGAACUUAAAGACGUCGAUGCUAGAAGGGUGAAAACAUGAGGAUCACCCAUGU | – | – | 0.0876 µM | 0.0187 µM
45 | CUUAGACAUGAGGAUCACCCAUGUGAGGAUAUGAUGCGAUCGUGCUGACAUGAUCGCAUCAGAAGGCACAAAUG | 0.141 µM | 0.173 µM | – | –
46 | UGAUAGGACAGAGGAUAUACGUGCUAGAGAUACUAGCAAAAUAUCCUUACAUGAGGAUCACCCAUGUAGAAGGCUGUCCUAUCU | 0.02 µM | 0.0202 µM | – | –
47 | GCUGCAUAGGCAGGAUAUGCAAUAAUUCGAAUAAAAUAUAACGGAUUAACAUGAGGAUCACCCAUGUAGAAGGGCCUGUGCAGU | 0.00573 µM | 0.00549 µM | – | –
48 | GUAGCUAUCGGAGGAUAUUCAUACCGGAAACGGACAUGAGGAUCACCCAUGUGGCGAAAGCCUUGGGAGAAGGCCGAUCGCUAC | – | – | 0.239 µM | 0.00845 µM
49 | CAUACAGUAGUCAGGAUAUUGGAAGAGACACGGAACGAGAAGGGACAUGAGGAUCACCCAUGUAUACUGUAAAG | 0.0268 µM | 0.0226 µM | – | –
50 | GAGCCCUAAGGAUAUAGAAGGUCCAACAUGAGGAUCACCCAUGUACGGUGUGGACGUGGGCUAGAAGGUGGAACUU | 0.188 µM | 0.147 µM | – | –
51 | UUUGCAUUCCGAGGAUAUUCAGAUAAUAACUACACAUGAGGAUCACCCAUGUGGCGAUAGCCUAGGGAGAAGGCGGUUUGCUUU | – | – | 0.0197 µM | 0.0209 µM
52 | GCACUUAUAUUUGAACCGAUUCGAACAUGAGGAUCACCCAUGUAGGAUAUGCUAAAAGUUGUGAUGCAGAAGGACAUUAAGUGC | 0.00544 µM | 0.00674 µM | – | –
53 | GCGUCAGGAGGAUAUACAUGAGGAUCACCCAUGUAACACGGGAUCGUCGUUUAGUAGAGUAGAAGGCCUAUUGU | 0.0641 µM | 0.106 µM | – | –
54 | UGGUACUAGGGAGGAUAUGAGAAGAUACAUGAGGAUCACCCAUGUUUAAGAAUGCCGAGAGGCAACUAGAAGGCCCUAGUACCU | – | – | 0.00785 µM | 0.00523 µM
55 | UUGUUGUAUGUAGGAUAUGCAUAUUAUUAUUAUGCAGAAGGACAUGAGGAUCACCCAUGUAUAUUAUUAUUAUAUGUUAUAUAU | 0.026 µM | 0.0342 µM | – | –
